Data set [1] has as its system NCI/ADR-RES. Nature of the data set: Inhibition of P-gp in human NCI/ADR-RES cells assessed as rate of calcein-AM accumulation at 1 uM by fluorescence assay. Type of data set: cell-based. A digest of the protocol: (§1)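 Cells seeded at 2 × 10^3/well and grown 2 d, washed and placed in HBSS; test compound added at 2X in HBSS with DMSO ≤1% final, then calcein-AM at 1 µM final; intracellular fluorescence followed over time, rate taken as slope from linear regression.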

For the next data set, the species on record is Sus scrofa. The data set can be described thus: Inhibition of pig tubulin polymerization assessed as Vmax of tubulin polymerization at 10 uM after 60 mins turbidimetric analysis (reference value: 27 +/- 2 milliOD/min).
The subject of data set [2] is MCF7. The data set can be described thus: Cytotoxicity against human MCF7 cells. In kind it is functional, cell-based.
The nature of data set [3]: Terminal half life in human. In kind it is ADME, organism-based. To be noted: in vivo, read-out: beta t1/2 (converted).
The subject of a further data set is HeLa. The data set can be described thus: Cytotoxicity against human HeLa cells. Type of data set: functional, cell-based.
The test system of data set [4] is NCI/ADR-RES. Nature of the data set: Antiproliferative activity against human NCI/ADR-RES cells after 6 days by MTT assay. In kind it is functional, cell-based. The settings on record: 144 h. A digest of the protocol:
(§2)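 Cells seeded overnight at 1500/well, then exposed to a range of concentrations for 6 d; viability by MTT (570 nm, background-subtracted, normalised to untreated control = 100%); EC50 from sigmoidal dose-response fit by non-linear least squares; mean ± SEM of at least 8 independent observations. MCF-7 in MEMα + 10% FBS; NCI/AdrRES in DMEM + 10% FCS with periodic 3 µM doxorubicin selection.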

Data set [5] deals with PANC-1. Nature of the data set: Cell cycle arrest in human PANC1 cells assessed as accumulation at G2/M phase at 10 uM after 18 hrs by Hoechst 33342 staining based FACS analysis (reference value: 13.7%). Type of data set: functional.
In data set [6] the test system is PANC-1. Nature of the data set: Cell cycle arrest in human PANC1 cells assessed as accumulation at S phase at 10 uM after 18 hrs by Hoechst 33342 staining based FACS analysis (reference value: 11.1%). In kind it is functional.
For data set [7], the system named is MCF7. Nature of the data set: Effect on calcein-AM accumulation in human wild type MCF7 cells at 1 uM by fluorescence assay. Type of data set: functional, cell-based. In short, it runs like this: as §1
The nature of data set [8]: Absolute oral bioavailability in human at 150 mg. In kind it is ADME, organism-based. The settings on record: in vivo.
Data set [9] deals with PANC-1. The data set can be described thus: Cell cycle arrest in human PANC1 cells assessed as increase in accumulation at G2/M phase at 10 uM after 18 hrs by Hoechst 33342 staining based FACS analysis relative to control. In kind it is functional. A digest of the protocol:
(§3)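 Cells seeded 48 h beforehand, treated 18 h with test compounds at 10 µM or vincristine at 100 nM, then trypsinised and stained with Hoechst 33342 for 60 min; FACS read at 450 nm; % G2/M increase calculated relative to 0.1% DMSO vehicle; mean ± SEM of three independent experiments.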

The test system of data set [10] is MCF7. Nature of the data set: Antiproliferative activity against human MCF7 cells after 6 days by MTT assay. Type of data set: functional, cell-based. The settings on record: MCF7, 144 h. A digest of the protocol: as §2
Data set [11] in a line: Binding affinity to recombinant P-gp cys-less mutant (unknown origin) in proteoliposomes assessed as increase in ATP hydrolysis rate after 40 mins by colorimetric assay. Set-up: species or system Homo sapiens. In short, it runs like this: (§4)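 P-gp expressed in High-Five insect cells via recombinant baculovirus, IMAC-purified and reconstituted into proteoliposomes; 0.1-0.5 µg incubated with 2 mM ATP and drug at 10^-9 to 10^-4 M for 40 min at 37 °C; liberated Pi measured colorimetrically; EC50 and extent of stimulation from dose-response fit against drug-free basal activity.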

Data set [12] relates to MCF7. The data set can be described thus: Cell cycle arrest in human MCF7 cells assessed as increase in accumulation at G2/M phase at 10 uM after 18 hrs by Hoechst 33342 staining based FACS analysis relative to control. In kind it is functional. In short, it runs like this:
as §3

Data set [13] is filed under the species Homo sapiens. The data set can be described thus: Binding affinity to recombinant P-gp cys-less mutant (unknown origin) in proteoliposomes assessed as increase in ATP hydrolysis rate at 10^-9 to 10^-4 M after 40 mins by colorimetric assay relative to basal control. In short, it runs like this: as §4
In data set [14] the test system is PANC-1. The data set can be described thus: Cell cycle arrest in human PANC1 cells assessed as accumulation at G1 phase at 10 uM after 18 hrs by Hoechst 33342 staining based FACS analysis (reference value: 70.7%). Type of data set: functional.
Data set [15] is described as follows: Cytotoxicity against human Renal 1983 cells. In kind it is functional, cell-based.
For data set [16], the species on record is Homo sapiens. The data set can be described thus: Ratio of nicardipine activity to test compound activity for inhibition of P-gp in human NCI/ADR-RES cells assessed as rate of calcein-AM accumulation. In kind it is cell-based. A digest of the protocol:
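Rate of calcein accumulation in NCI/AdrRES cells (1 µM calcein-AM in HBSS, fluorescence versus time, slope by linear regression) with the P-gp modulator nicardipine, compared to the rate with test compound.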

Results on one molecule are retold here after ChEMBL document CHEMBL4196179, “Synthesis and Pharmacological Evaluation of Noscapine-Inspired 5-Substituted Tetrahydroisoquinolines as Cytotoxic Agents” (J Med Chem, 2018).

Activity calls are given as the source filed them. No cut-off for these calls is given here.

Turning to `COc1ccc2c(c1OC)C(=O)O[C@@H]2[C@H]1c2c(cc3c(c2OC)OCO3)CCN1C` [NOSCAPINE], the Activity is 26.7 RFU/min in the data set on NCI/ADR-RES [1]; 16.1% with PANC-1 [5]; 10.8% in the data set with PANC-1 [6]; 16% in the data set on PANC-1 [9]; 2% in the data set with MCF7 [12]; 69.3% in the data set on PANC-1 [14]. The Vmax (milli optical density/minute) in the data set listed under Sus scrofa was 20. Moreover, the IC50 was 42 µM in the data set on MCF7 [2]; 25 µM in the data set with HeLa; 17.4 µM in the data set with NCI/ADR-RES [4]; 18.8 µM with MCF7 [10]; 39 µM in data set [15]. The half-life in [3] was 4.5 h. The result in the data set on MCF7 [7] was inactive. In [8], this molecule gave a bioavailability of 30%. Further, the EC50 in data set [11] came out at 69.7 µM. Further, the fold change (FC) in the data set filed under Homo sapiens [13] came to 17.6. Moreover, in the data set listed under Homo sapiens [16], the Ratio was 4.
